Test results taken from ChEMBL document CHEMBL2331084, “Synthesis and evaluation of oxime derivatives as modulators for amyloid beta-induced mitochondrial dysfunction” (Eur J Med Chem, 2013).

What was measured:
Plasma = assay: (§1) Metabolic stability in rat plasma at 0.5 ug/ml after 2 hrs by LC/MS analysis; format: ADME, cell-free; details: 2 h
How it was run: (§2)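 Drug-free rat plasma spiked from acetonitrile stock to 0.5 μg/mL, held at 37 °C with shaking for 0, 15, 30, 60 and 120 min. Quenched with 2 volumes of acetonitrile containing carbamazepine internal standard, centrifuged, supernatant quantified by LC–MS/MS.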

[1] = AUC (0 to infinity) in Sprague-Dawley rat at 3 mg/kg, ip; format: ADME, organism-based; parameters: dose 3 mg/kg, route intraperitoneal, time infinity; details: plasma
[2] = Cmax in Sprague-Dawley rat at 3 mg/kg, ip; format: ADME, organism-based; parameters: dose 3 mg/kg, route intraperitoneal; details: in vivo
HT-22 [3] = assay: Inhibition of mPTP in mouse HT22 cells assessed as reduction in amyloid beta-induced mitochondrial membrane damage at 10 uM incubated for 10 mins prior to amyloid beta-challenge measured every 1 hr for 3 hrs by JC-1 based fluorometric analysis; format: cell-based; parameters: scale not given: the % may be the effect or the level left
How it was run: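 HT-22 cells, 30,000 per well, seeded a day earlier, loaded with 7.5 μM JC-1 (final) in phenol red-free Opti-MEM for 1 h 15 min at 37 °C, then PBS-washed. Compound solution at 10 μM for 10 min at 37 °C, then amyloid beta 1–42 solution at 10 μM. Red (ex/em 530/580) and green (485/530) fluorescence read hourly for 3 h. Green/red ratio change normalised to vehicle as 100%.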

[4] = Metabolic stability in human liver microsomes at 1 uM after 30 mins by LC/MS analysis; format: ADME, Microsome; details: read-out: Stability
How it was run: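 Pooled human liver microsomes (0.5 mg/mL protein), compound at 1 μM, 1.2 mM NADPH, 100 mM phosphate pH 7.4, 37 °C with shaking for 30 min, in duplicate. Stopped with ice-cold acetonitrile containing internal standard, centrifuged, supernatant analysed by LC–MS/MS for % remaining.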

[5] = Ratio of drug uptake in brain to drug uptake in plasma in ICR mouse at 10 mg/kg, po; format: ADME, organism-based; parameters: dose 10 mg/kg, route oral; details: read-out: BPR
[6] = AUClast in Sprague-Dawley rat at 3 mg/kg, ip; format: ADME, organism-based; parameters: dose 3 mg/kg, route intraperitoneal, time 0 - last; details: plasma
[7] = Tmax in Sprague-Dawley rat at 3 mg/kg, ip; format: ADME, organism-based; parameters: dose 3 mg/kg, route intraperitoneal; details: in vivo
[8] = Cmax in ICR mouse at 10 mg/kg, po; format: ADME, organism-based; parameters: dose 10 mg/kg, route oral; details: in vivo
[9] = Cytotoxicity against mouse […] cells assessed as cell viability at 10 uM after 24 hrs by MTT assay; format: cell-based; details: read-out: Activity
HT-22 [10] = assay: Inhibition of mPTP in mouse HT22 cells assessed as recovery in amyloid beta-suppressed ATP level at 5 uM incubated for 10 mins prior to amyloid beta-challenge measured for 7 hrs relative to control; format: cell-based; parameters: scale not given: the % may be the effect or the level left
How it was run: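 HT-22 mouse hippocampal cells, grown in DMEM with 10% FBS at 37 °C and 5% CO2, were seeded the day before. Compound (10 µM solution) added 10 min before amyloid beta 1-42 (10 µM solution), then 7 h at 37 °C. Lysates normalised to equal protein by BCA, and ATP measured with a luciferase kit. % recovery is relative to the amyloid-treated vehicle. Viability is from ATP without amyloid beta.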

[11] = AUClast in ICR mouse at 10 mg/kg, po; format: ADME, organism-based; parameters: time 0 - last, dose 10 mg/kg, route oral; details: plasma
[12] = Tmax in ICR mouse at 10 mg/kg, po; format: ADME, organism-based; parameters: dose 10 mg/kg, route oral; details: in vivo
HT-22 [13] = assay: Neuroprotective activity against in mouse HT22 cells assessed as inhibition of amyloid beta-induced toxicity at 10 uM incubated for 10 mins prior to amyloid beta-challenge measured after 24 hrs by MTT assay; format: functional
How it was run: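 HT-22 mouse hippocampal cells (DMEM, 10% FBS), 5000 per well, seeded a day before. Compound solution at 10 μM added 10 min before amyloid beta 1–42 solution at 10 μM, then 24 h at 37 °C. MTT 2 h, then acidified Triton/isopropanol for 1 h at RT, A570. Vehicle subtracted; % inhibition versus Aβ-treated vehicle; viability from wells without Aβ.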

[14] = Cytotoxicity against mouse […] cells assessed as cell viability at 5 uM; format: cell-based; details: HT22 cells, read-out: Activity
[15] = Terminal half life in Sprague-Dawley rat at 3 mg/kg, ip; format: ADME, organism-based; parameters: dose 3 mg/kg, route intraperitoneal; details: in vivo, read-out: beta t1/2
[16] = as §1; format: ADME, cell-free; details: read-out: Stability; how it was run: as §2
[17] = Tmax in Sprague-Dawley rat at 10 mg/kg, po; format: ADME, organism-based; parameters: dose 10 mg/kg, route oral; details: in vivo
How it was run: (§3)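 Male Sprague-Dawley rats dosed 10 mg/kg iv (n = 3) or orally (n = 4). Carotid blood sampled at 0, 1 min (iv only), 5 min, 15 min, 0.5, 1, 2, 4, 6 and 8 h. Plasma analysed by LC-MS/MS after acetonitrile precipitation with internal standard (LLOQ 5 ng/mL). Parameters from non-compartmental analysis. Values are mean ± SD.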

[18] = Apparent volume of distribution at steady state in Sprague-Dawley rat at 10 mg/kg, iv; format: ADME, organism-based; parameters: dose 10 mg/kg, route intravenous; details: in vivo, read-out: Vdss(app); how it was run: as §3
[19] = AUClast in Sprague-Dawley rat at 10 mg/kg, po; format: ADME, organism-based; parameters: time 0 - last, dose 10 mg/kg, route oral; details: plasma
How it was run: (§4)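 Male Sprague Dawley rats received 10 mg/kg intravenously (n = 3) or orally (n = 4). Blood was drawn via the carotid artery at 0, 1 min (IV only), 5 and 15 min, and 0.5, 1, 2, 4, 6 and 8 h. Plasma was precipitated with acetonitrile containing internal standard and analysed by LC–MS/MS (LLOQ 5 ng/mL). Parameters came from non-compartmental analysis; AUClast used the trapezoidal rule. Values are mean ± SD.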

[20] = AUClast in Sprague-Dawley rat at 10 mg/kg, iv; format: ADME, organism-based; parameters: time 0 - last, dose 10 mg/kg, route intravenous; details: plasma; how it was run: as §4
[21] = Bioavailability in Sprague-Dawley rat at 10 mg/kg, po; details: in vivo
[22] = Terminal half life in Sprague-Dawley rat at 10 mg/kg, iv; format: ADME, organism-based; parameters: dose 10 mg/kg, route intravenous; details: in vivo, read-out: beta t1/2; how it was run: as §3
[23] = Ratio of drug uptake in brain to drug uptake in plasma in Sprague-Dawley rat at 10 mg/kg, iv; format: ADME, organism-based; parameters: dose 10 mg/kg, route intravenous; details: read-out: BPR
How it was run: (§5)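 Male Sprague-Dawley rats given 10 mg/kg iv or orally. Brain-to-plasma concentration ratio taken 2 h after dosing. Concentrations measured by LC-MS/MS.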

[24] = Cmax in Sprague-Dawley rat at 10 mg/kg, po; format: ADME, organism-based; parameters: dose 10 mg/kg, route oral; details: in vivo; how it was run: as §3
[25] = Terminal half life in Sprague-Dawley rat at 10 mg/kg, po; format: ADME, organism-based; parameters: dose 10 mg/kg, route oral; details: in vivo, read-out: beta t1/2; how it was run: as §3
[26] = Clearance in Sprague-Dawley rat at 10 mg/kg, iv; format: ADME, organism-based; parameters: dose 10 mg/kg, route intravenous; details: in vivo; how it was run: as §3
[27] = AUC (0 to infinity) in Sprague-Dawley rat at 10 mg/kg, po; format: ADME, organism-based; parameters: time infinity, dose 10 mg/kg, route oral; details: plasma
[28] = Cmax in Sprague-Dawley rat at 10 mg/kg, iv; format: ADME, organism-based; parameters: dose 10 mg/kg, route intravenous; details: in vivo; how it was run: as §3
[29] = Ratio of drug uptake in brain to drug uptake in plasma in Sprague-Dawley rat at 10 mg/kg, po; format: ADME, organism-based; parameters: dose 10 mg/kg, route oral; details: read-out: BPR; how it was run: as §5
[30] = Clearance in Sprague-Dawley rat at 10 mg/kg, po; format: ADME, organism-based; parameters: dose 10 mg/kg, route oral; details: in vivo; how it was run: as §3
[31] = AUC (0 to infinity) in Sprague-Dawley rat at 10 mg/kg, iv; format: ADME, organism-based; parameters: time infinity, dose 10 mg/kg, route intravenous; details: plasma

In the case of C(=N\OC1CN2CCC1CC2)/c1ccccc1OCc1ccccc1 (stereo not given), the Stability (Plasma) is reported as “Stable”, the AUC(0-inf) [1] is reported as 990 ng·h/mL and the Cmax [2] is reported as 524 ng/mL. The Activity (HT-22 [3]) was 59%, the remaining at 0.5 h, 1 µM [4] was 85% and the Kp [5] was 273. For the same molecule, the AUC(0-t) [6] was 930 ng·h/mL, the Tmax [7] was 0.417 h and the Cmax [8] was 330 ng/mL. It also gave a viability at 24 h, 10 µM [9] of 84%, an Activity (HT-22 [10]) of 13% and an AUC(0-t) [11] of 525 ng·h/mL. For the same molecule, the Tmax [12] was 5 min, the inhibition at 10 µM (HT-22 [13]) was 0% and the viability at 5 µM [14] was 92%. For the same molecule, the half-life [15] was 6.1 h.

With Clc1ccccc1COc1ccccc1/C=N/OC1CN2CCC1CC2 (stereo not given) the Activity (HT-22 [3]) was 88%.

FC(F)(F)c1cccc(COc2ccccc2/C=N/OC2CN3CCC2CC3)c1 (stereo not given) gave an Activity (HT-22 [3]) of 90%.

For Clc1cccc(COc2ccccc2/C=N/OC2CN3CCC2CC3)c1 (stereo not given), the Activity (HT-22 [3]) was 101%.

With CN1CCCC(O/N=C/c2ccccc2OCc2cccc(F)c2)C1 (stereo not given) the Activity (HT-22 [3]) was 32%, the Activity (HT-22 [10]) was 9% and the viability at 5 µM [14] was 136%.

C(=N\OC1CCN(Cc2ccccc2)C1)/c1ccccc1OCc1ccccc1 (stereo not given) showed an Activity (HT-22 [3]) of 38%, an Activity (HT-22 [10]) of -137% and a viability at 5 µM [14] of 99%.

In the case of CN1CCCC(O/N=C/c2ccccc2OCc2ccc(Cl)c(Cl)c2)C1 (stereo not given), the Activity (HT-22 [3]) is reported as 62%.

FC(F)(F)c1cccc(/C=N/OC2CN3CCC2CC3)c1 (stereo not given) showed an Activity (HT-22 [3]) of 74%.

In the case of Clc1ccc(COc2ccccc2/C=N/OC2CN3CCC2CC3)cc1Cl (stereo not given), the Activity (HT-22 [3]) is reported as 77%.

In the case of Fc1ccc(COc2ccccc2/C=N/OC2CN3CCC2CC3)cc1 (stereo not given), the Activity (HT-22 [3]) is reported as 93%.

Work on COc1ccc(COc2ccccc2/C=N/OC2CN3CCC2CC3)cc1 (stereo not given) yielded an Activity (HT-22 [3]) of 96%.

With C(=N\OC1CN2CCC1CC2)/c1cccc(OCc2ccccc2)c1 (stereo not given) the Activity (HT-22 [3]) was 121%.

With C(=N\OC1CN2CCC1CC2)/c1cccc(Oc2ccccc2)c1 (stereo not given) the Activity (HT-22 [3]) was 138%.

For CN1CCC(O/N=C/c2ccccc2OCc2ccc(Cl)c(Cl)c2)C1 (stereo not given), the Activity (HT-22 [3]) was 57%.

For CN1CCC(O/N=C/c2cccc(C(F)(F)F)c2)C1 (stereo not given), the Activity (HT-22 [3]) was 108%.

Molecule CC(C)N1CCC(O/N=C/c2ccccc2OCc2ccc(Cl)c(Cl)c2)C1 (stereo not given) has an Activity (HT-22 [3]) of 95%.

For COc1ccccc1/C=N/OC1CN2CCC1CC2 (stereo not given), the Activity (HT-22 [3]) was 71%.

With FC(F)(F)c1ccccc1/C=N/OC1CN2CCC1CC2 (stereo not given) the Activity (HT-22 [3]) was 86%.

Work on FC(F)(F)c1ccc(COc2ccccc2/C=N/OC2CN3CCC2CC3)cc1 (stereo not given) yielded an Activity (HT-22 [3]) of 85%.

In the case of Fc1ccccc1/C=N/OC1CN2CCC1CC2 (stereo not given), the Activity (HT-22 [3]) is reported as 96%.

Molecule Clc1ccc(COc2ccccc2/C=N/OC2CN3CCC2CC3)c(Cl)c1 (stereo not given) has an Activity (HT-22 [3]) of 69%.

With COc1ccccc1/C=N/OC1CCN(C(C)C)C1 (stereo not given) the Activity (HT-22 [3]) was 55%.

With Clc1ccc(COc2ccccc2/C=N/OC2CCN(Cc3ccccc3)C2)cc1Cl (stereo not given) the remaining at 2 h, 0.5 ug/ml [16] was 111%, the Activity (HT-22 [3]) was 41% and the Tmax [17] was 2 h. The remaining at 0.5 h, 1 µM [4] was 47.8%, the Vd [18] was 2.87 L/kg and the AUC(0-t) [19] was 1960 ng·h/mL. It also gave an AUC(0-t) [20] of 5890 ng·h/mL, a viability at 24 h, 10 µM [9] of 129% and an Activity (HT-22 [10]) of 104%. The bioavailability [21] was 38.1%, the half-life [22] was 2.35 h and the Kp [23] was 14.6. It also gave a Cmax [24] of 570 ng/mL, a half-life [25] of 2.92 h and an inhibition at 10 µM (HT-22 [13]) of 149%. It also gave a clearance [26] of 28.1 mL/min/kg, an AUC(0-inf) [27] of 2390 ng·h/mL and a Cmax [28] of 44500 ng/mL. It also gave a Kp [29] of 0.29, a CL/F [30] of 72.1 mL/min/kg and a viability at 5 µM [14] of 83%. It also gave an AUC(0-inf) [31] of 6280 ng·h/mL.

CC(C)N1CCC(O/N=C/c2ccccc2OCc2ccc(Cl)cc2Cl)C1 (stereo not given) showed an Activity (HT-22 [3]) of 61%.

CN1CCCC(O/N=C/c2cccc(C(F)(F)F)c2)C1 (stereo not given) showed an Activity (HT-22 [3]) of 84%.
